The list is not random: actives were taken first. Their share in the collection is about 2.1%.
PKA-R1A act = PKA-R1A complex activation; P00514+P68181; PKA-R1A dissociation, Cy5-IP20 fluorescence polarization; scaled: DMSO 0%, 113 µM cGMP 100%; activation, % at 11.4 µM; 0.083% of 340,000 active;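 active = percent activation above the mean of all tested compounds plus 3 SD, cut at about 19% in these data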;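 also: higher means more PKAc released from R1A so a rise in polarization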
IMP-1 inhibitor = blocks Pseudomonas aeruginosa IMP-1 metallo-beta-lactamase. purified IMP-1, nitrocefin hydrolysis, epi-absorbance fluorescence. inhibition, % at 5.6 µM. 0.45% of 290,000 active. AID 1556;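 active = inhibition above the mean plus 3 SD of all compounds in the same screening run, cut at about 4.5% in these data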;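 also: 0% = IMP-1 with DMSO and 100% = DMSO wells lacking enzyme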
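System: Purified IMP-1 | Read-out basis: Percent enzyme inhibition | Controls: IMP-1 with DMSO as 0%, enzyme-free DMSO as 100% | Replicates: One well per compound | Doses: 5.6 µM nominal single concentration | Detection: Epi-absorbance fluorescence, 480 nm excitation, 530 nm emission | Incubation: 25 °C, 15 min preincubation, 25 min reaction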
VIM-2 inhibitor = inhibitors of Pseudomonas aeruginosa VIM-2 metallo-beta-lactamase. purified VIM-2, nitrocefin hydrolysis, epi-absorbance fluorescence. inhibition, % at 5.6 µM. 0.89% of 290,000 active;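 active = inhibition above the mean of all tested compounds plus 3 SD, cutoff set per screening run, cut at about 7.5% in these data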;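 also: red hydrolysis product quenches plate fluorescence so inhibitors raise well fluorescence; 0% = enzyme with DMSO and 100% = DMSO without enzyme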
bovine MsrA act = activators of bovine methionine sulfoxide reductase A; purified bovine MsrA, absorbance read-out; activation, % at 10.6 µM; 0.3% of 360,000 active; in the data active = activation above about 7.5%;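 also: 0% = vehicle and 100% = reference activator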
MsrA inh = inhibits bovine methionine sulfoxide reductase A. purified bovine MsrA, absorbance read-out. inhibition, % at 15.5 µM. 0.75% of 360,000 active; in the data active = inhibition above about 4.5%;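 also: 0% = vehicle wells with enzyme and 100% = reference inhibitor wells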
PKA-R2B activ = activators of human PKA-R2B complex | P22694+P31323 | PKA-R2B holoenzyme dissociation, Cy5-IP20 fluorescence polarization; R2B truncated from residue 108, S112A mutant; 0% DMSO only, 100% 113 µM cGMP | activation, % at 11.4 µM | 0.079% of 340,000 active;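 active = activation above a cutoff set at the mean over all compounds plus 3 SD, cut at about 18% in these data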;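 also: higher means more holoenzyme dissociation and a rise in polarization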
Target sequence (P31323 whole entry, looked up, other chains not shown, the tested form may be a part): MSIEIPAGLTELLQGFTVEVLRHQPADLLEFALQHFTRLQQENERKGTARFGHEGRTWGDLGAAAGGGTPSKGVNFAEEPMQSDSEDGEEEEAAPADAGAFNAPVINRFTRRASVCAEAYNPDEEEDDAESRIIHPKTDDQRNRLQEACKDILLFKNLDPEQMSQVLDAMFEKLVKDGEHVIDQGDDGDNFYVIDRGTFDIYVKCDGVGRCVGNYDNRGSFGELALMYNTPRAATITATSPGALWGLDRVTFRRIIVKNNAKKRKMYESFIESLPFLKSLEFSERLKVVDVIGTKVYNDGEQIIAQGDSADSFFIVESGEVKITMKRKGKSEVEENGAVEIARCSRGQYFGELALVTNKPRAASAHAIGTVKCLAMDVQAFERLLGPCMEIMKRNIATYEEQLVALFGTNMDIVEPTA
Numbers without * were called inactive; . = not tested or not shown.

SMILES	PKA-R1A act	IMP-1 inhibitor	VIM-2 inhibitor	bovine MsrA act	MsrA inh	PKA-R2B activ
COc1cc(OC)c2c(-c3cccc(-c4cccc(C)c4)c3)cc(=O)oc2c1	-9	.	.	-4	1	-4
Cn1c2ccccc2c2nnc(SCC(=O)NC3CC3)nc21	-6	1	9.2*	-4	2	-3
NC(=O)c1ccsc1NC(=O)COC(=O)c1nc(Cl)ccc1Cl	-5	.	.	-3	1	-15
CS(=O)(=O)Nc1ccc2c(c1)[C@@H]1C[C@@H](CC(=O)NCc3cccnc3)O[C@H](CO)[C@@H]1O2	1	.	.	-8	1	5
Cc1ccc2nc(SCCC#N)nc(C)c2c1	1	-2	2	-3	-1	0
CC(C)N1CC(O)=C(c2nc3ccccc3c(=O)[nH]2)C1=N	1	-4	10*	-7	0	9
c1ccc(-c2nnc3ccc(N4CCC5(CC4)OCCO5)nn23)cc1	-6	-2	8.7*	-9	0	5
COC(=O)c1ccc(NC(=O)c2ccc(NC(=O)c3ccco3)cc2)cc1	0	4.7*	2	-4	2	13
CC1CCN(c2nc3ccc(C(=O)NCCCN4CCCCC4)cc3s2)CC1	13	-7	10*	0	0	-1
COc1ccccc1-c1cc(C(F)(F)F)nc(N2CCN(c3ccccc3)CC2)n1	-5	-4	-1	-1	1	-12
CN(CCC#N)c1ccc(/C=C(\C#N)c2ccccn2)cc1	-11	25*	3	4	3	-4
CSc1nc(N(C)CCO)c2sc3nc(-c4ccco4)c4c(c3c2n1)CCC4	-9	11*	1	0	.	3
CCCOc1ccc(C(=O)Nc2ccc(N3CCOCC3)cc2N2CCOCC2)cc1OCC	7	.	.	-9	1	2
O=C(NC1CCCCC1)C1CCN(S(=O)(=O)c2cccs2)CC1	-11	4.8*	3	-4	2	-10
O=C(NNC(=O)c1cc2ccccc2o1)c1ccc(F)cc1	3	.	.	-3	0	4
CC1(C)N=C(N)N=C(N)N1c1ccc(CCCCc2ccccc2)cc1	5	.	.	0	0	0
CCc1nc2c(OCCC3CCCCC3)cccn2c1N(C)C(=O)c1cccs1	.	.	.	0	0	.
O=C1SC(c2ccccc2)=C/C1=C\N1CCCCC1	9	4.8*	2	-1	3	7
CCOCc1nc(N)nc(N)c1-c1cccc(Cl)c1	-9	.	.	-2	0	-13
Cc1cc2oc(=O)cc(CN3CCN(Cc4ccccc4)CC3)c2cc1O	-3	-2	-1	0	2	7
Cc1cc(C(=O)OCC(=O)NCc2ccco2)c(C)n1-c1ccc(F)cc1	-9	-1	-3	8.5*	-1	-6
Cc1ccc2[nH]c(=O)c3cc(C(=O)N(CCCOC(C)C)Cc4ccco4)sc3c2c1	13	-3	8.1*	-2	1	3
CCCCOc1ccc(-c2nc(SCC(N)=O)n[nH]2)cc1	-2	5.2*	0	-3	-1	-4
N#CCC(=O)N1CCN(Cc2ccc3c(c2)OCO3)CC1	.	.	.	-4	0	.
Cn1c(=O)c2c(nc3n2CC(O)CN3c2ccccc2)n(C)c1=O (stereo unspecified)	5	.	.	-7	-2	-6
SMILES	PKA-R1A act	IMP-1 inhibitor	VIM-2 inhibitor	bovine MsrA act	MsrA inh	PKA-R2B activ
COc1cc(OC)c(-c2sc(Nc3ccccc3)n[n+]2-c2ccc(F)cc2)cc1OC	-2	0	1	-11	4.6*	-6
COc1ccc(OC)c(-c2c3cc(O)c(=O)cc-3oc3cc(O)c(O)cc23)c1	-1	4.7*	1	-11	.	-10
Cc1ccc(N2C(=O)N3[C@H](c4ccc(F)cc4)[C@@H]4C(=O)N(C5CCCCC5)C(=O)[C@@H]4[C@]3(Cc3ccccc3)C2=O)cc1	-12	-3	-4	-3	0	-3
O=C(NC12CC3CC(CC(C3)C1)C2)OCCNC1CCCCC1	-3	4.5*	0	-4	1	1
O=C(O)[C@H](Cc1ccccc1)N1C(=O)c2c(Cl)c(Cl)c(Cl)c(Cl)c2C1=O	-4	-1	8.5*	-7	1	-11
CCOC(=O)C(C)N1N=C(/C=C/c2ccc(OC)cc2)CCC1=O (stereo unspecified)	10	-1	-5	-8	6.1*	14
CCOC(=O)c1c(NC(=O)c2ccc(S(=O)(=O)N3CCOCC3)cc2)sc2c1CCN(C(C)C)C2	2	-2	3	-7	1	0
CN(CC1CCOCC1)C(=O)CC1C(=O)NCCN1CC(c1ccccc1)c1ccccc1 (stereo unspecified)	2	0	-3	-3	0	-10
CCn1c(SCC(=O)O)nc2sc3c(c2c1=O)CCC3	-5	-1	-2	-3	2	-2
COc1ccc(N2CC(NS(=O)(=O)c3ccc4ccccc4c3)CC2=O)cc1OC (stereo unspecified)	-2	.	.	-2	0	-9
COc1ccc(S(=O)(=O)Nc2ccc(F)c(F)c2)cc1Cl	-3	4.6*	0	-1	1	-13
O=C(Nc1nncs1)C1CCCC1	2	.	.	-7	-1	-6
O=C1NC[C@H](CCCCN2CCN(CC3CCCCC3)C(=O)C2=O)N(CCC2CCCCC2)C1=O	.	.	.	1	2	.
Cc1cccc(C)c1NC(=O)C(c1ccc(C#N)cc1)n1c(=O)c(-c2ccccc2)nc2ccccc21 (stereo unspecified)	.	.	.	.	1	.
CCOC(=O)/C(=C\C=C1/Sc2cc(OCC)c(OCC)cc2N1CC)C(C)=O	-20	4.8*	3	-3	0	-7
CCn1c(=O)c2sccc2n2c(CCCC(=O)NC3CCN(Cc4ccccc4)CC3)nnc12	5	-3	8.0*	-3	0	-3
CN(C)/C=N/C1=C(C#N)C(c2ccc(Br)cc2)c2ccc3ccccc3c2O1 (stereo unspecified)	-9	6.1*	-2	0	2	1
CCCc1[nH]nc2c1C(c1ccc(OCCN3CCOCC3)c(OCC)c1)C(C#N)=C(N)O2 (stereo unspecified)	-9	-3	8.7*	-2	-1	-15
Cc1cccn2c(=O)c(C(=O)NCCCN3CCCCC3C)c(O)nc12 (stereo unspecified)	2	-2	9.5*	-3	0	-2
CC(C)Cn1c(=O)c2sccc2n2c(CCCC(=O)N3CCC(N4CCCCC4)CC3)nnc12	-8	-2	7.7*	1	0	3
C[C@@H]1CN([C@H](C)CO)C(=O)c2cc(Br)cnc2O[C@H]1CN(C)C(=O)c1ccc(F)cc1	.	.	.	.	1	.
O=C(O)C/C(=C\c1ccc2c(c1)OCO2)c1nc2ccccc2s1	-3	-2	8.0*	-6	4	4
O=C(Nc1ccc(-c2nc3ccccc3[nH]2)cc1)c1ccc2c(c1)OCO2	-6	28*	0	-6	3	2
CC1(c2nnnn2Cc2ccccc2)CCC(=O)N1C1CC1 (stereo unspecified)	.	.	.	-2	0	.
C[C@@H]1CN([C@H](C)CO)C(=O)CCCn2nncc2CO[C@H]1CN(C)Cc1cccc(C(F)(F)F)c1	-9	.	.	0	0	-6

Screening data deposited in PubChem by The Scripps Research Institute Molecular Screening Center.
